Data on 10 molecules can be found in ChEMBL document CHEMBL1125911, “Synthesis and biological activity of new HMG-CoA reductase inhibitors. 3. Lactones of 6-phenoxy-3,5-dihydroxyhexanoic acids” (J Med Chem, 1991).

Experiment [1] is filed under the species Sus scrofa. In words: In vitro inhibition of Cu2+ catalyzed LDL oxidation. In kind it is functional. In a few lines: (§1)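 Porcine plasma LDL isolated by sequential ultracentrifugation (density 1.019-1.063 g/mL), dialysed against PBS pH 7.4, then diluted to 0.1 mg/mL protein. Preincubated 1 h at 37 °C under N2 with compound in ethanol. Oxidised with 5 μM Cu2+ for 2 h at 37 °C in air. Fluorescence read at ex 365/em 430 nm.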

For experiment [2], the species on record is Rattus norvegicus. In words: In vitro inhibition of microsomal lipid peroxidation at 10e-5 M conc. Format: functional. In a few lines: (§2)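 Rat liver microsomes in 50 mM Tris-HCl pH 7.4 with 100 mM KCl and 6.0 mM MgCl2, final protein 0.4 mg/mL. Peroxidation was started with ADP (2 mM)/FeCl3 (10 μM) plus an NADPH-regenerating system. Incubation 30 min at 37 °C with shaking. Thiobarbituric acid reactive substances were read at 535 nm.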

The species named for experiment [3] is Sus scrofa. In words: Compound was tested for inhibition of Cu2+ catalyzed LDL oxidation and the potency relative to terbufucine was determined. Format: functional. In a few lines:
as §1

The species named for experiment [4] is Rattus norvegicus. The experiment can be described thus: Compound was tested for inhibition of microsomal lipid peroxidation and the potency relative to terbufucine was determined. Format: functional. In a few lines: as §2
The species named for experiment [5] is Rattus norvegicus. In words: In vitro inhibition of microsomal lipid peroxidation. In kind it is functional. In a few lines:
as §2

In experiment [6] the target is T1, 3-hydroxy-3-methylglutaryl-coenzyme A reductase (Homo sapiens, UniProt P04035).
T1 sequence (P04035 whole entry): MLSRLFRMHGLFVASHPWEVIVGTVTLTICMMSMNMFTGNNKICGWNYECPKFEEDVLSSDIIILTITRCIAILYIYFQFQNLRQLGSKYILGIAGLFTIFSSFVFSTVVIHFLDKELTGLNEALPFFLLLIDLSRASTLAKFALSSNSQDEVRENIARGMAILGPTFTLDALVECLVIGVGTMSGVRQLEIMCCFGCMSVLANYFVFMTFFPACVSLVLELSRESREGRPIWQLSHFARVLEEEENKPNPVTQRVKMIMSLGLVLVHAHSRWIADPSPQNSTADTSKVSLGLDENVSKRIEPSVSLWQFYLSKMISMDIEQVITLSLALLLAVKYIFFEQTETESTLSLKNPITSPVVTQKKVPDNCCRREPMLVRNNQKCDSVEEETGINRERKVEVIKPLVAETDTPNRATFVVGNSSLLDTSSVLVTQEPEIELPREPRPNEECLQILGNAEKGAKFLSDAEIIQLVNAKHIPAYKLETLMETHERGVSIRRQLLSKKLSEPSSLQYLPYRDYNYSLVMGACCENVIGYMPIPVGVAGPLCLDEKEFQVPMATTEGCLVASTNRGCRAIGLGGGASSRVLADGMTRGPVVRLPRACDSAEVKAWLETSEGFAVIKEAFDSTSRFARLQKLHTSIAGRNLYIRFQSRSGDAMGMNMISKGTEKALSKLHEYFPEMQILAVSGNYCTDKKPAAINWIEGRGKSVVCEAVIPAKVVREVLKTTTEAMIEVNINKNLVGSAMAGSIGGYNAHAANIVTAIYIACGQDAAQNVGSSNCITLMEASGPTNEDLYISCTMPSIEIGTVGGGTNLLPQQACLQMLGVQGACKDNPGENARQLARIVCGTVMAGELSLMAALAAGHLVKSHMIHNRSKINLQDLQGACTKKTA
The experiment can be described thus: Inhibition of the incorporation of sodium [14C]acetate into cholesterol in HEP G2 cells. Format: functional, cell-based, HepG2.

The target in experiment [7] is T2, 3-hydroxy-3-methylglutaryl-coenzyme A reductase (Homo sapiens) (UniProt P04035).
T2 sequence (whole entry): T1 sequence (P04035 whole entry)
The experiment can be described thus: (§3) Inhibition of HMG-CoA reductase compared to mevinolin. Format: functional. In a few lines:
(§4)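 Solubilized, partially purified rat liver HMG-CoA reductase. IC50 from four or five inhibitor concentrations. Relative potency compared IC50 with mevinolin (set to 100), corrected for molecular weight.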

Experiment [8] deals with Oryctolagus cuniculus. In words: Tested in vivo for hypocholesterolemic activity by measuring its ability to decrease serum total cholesterol, after oral administration of 10 mg/kg body wt. per day in normolipidemic NZW rabbits. Format: functional. Put shortly: (§5)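 NZW rabbits (n = 5 or 6) dosed orally daily for 10 days. Serum total cholesterol reported as % change versus control. For 20 mg/kg, that dose was given on days 11-20 after 10 mg/kg, with the value read on day 20. Error given as SEM.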

Experiment [9] is filed under the species Rattus norvegicus. In words: Potency relative to mevinolin was determined with respect to IC50. […]. Format: functional.
Experiment [10] has as its system Rattus norvegicus. The experiment can be described thus: In vivo inhibition of hepatic cholesterol de novo synthesis in rat after oral administration of 5 mg/kg dose. Format: functional.
The target in experiment [11] is T3, 3-hydroxy-3-methylglutaryl-coenzyme A reductase (Rattus norvegicus, UniProt P51639).
T3 sequence (P51639 whole entry): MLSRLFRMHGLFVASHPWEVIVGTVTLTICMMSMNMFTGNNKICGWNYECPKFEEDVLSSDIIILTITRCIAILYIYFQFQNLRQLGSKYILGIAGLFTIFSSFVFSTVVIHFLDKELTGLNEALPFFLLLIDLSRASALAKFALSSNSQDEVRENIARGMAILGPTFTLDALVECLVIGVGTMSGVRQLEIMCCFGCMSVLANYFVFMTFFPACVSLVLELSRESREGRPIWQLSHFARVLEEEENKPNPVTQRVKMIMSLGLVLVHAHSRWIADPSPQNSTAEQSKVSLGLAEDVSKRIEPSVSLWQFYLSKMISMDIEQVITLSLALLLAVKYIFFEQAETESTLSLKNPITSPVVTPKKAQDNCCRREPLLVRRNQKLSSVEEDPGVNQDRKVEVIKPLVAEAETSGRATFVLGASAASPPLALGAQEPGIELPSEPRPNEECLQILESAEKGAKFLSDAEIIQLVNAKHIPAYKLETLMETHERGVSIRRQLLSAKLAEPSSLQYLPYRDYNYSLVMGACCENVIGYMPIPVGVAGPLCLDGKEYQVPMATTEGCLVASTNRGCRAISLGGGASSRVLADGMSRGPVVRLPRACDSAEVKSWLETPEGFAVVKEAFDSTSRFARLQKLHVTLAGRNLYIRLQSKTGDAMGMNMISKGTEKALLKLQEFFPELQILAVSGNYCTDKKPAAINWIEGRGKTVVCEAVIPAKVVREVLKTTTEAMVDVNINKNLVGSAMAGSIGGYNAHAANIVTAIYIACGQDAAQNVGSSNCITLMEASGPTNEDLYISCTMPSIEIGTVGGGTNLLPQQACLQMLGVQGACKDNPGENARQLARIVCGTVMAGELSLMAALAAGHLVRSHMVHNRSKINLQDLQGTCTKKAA
The experiment can be described thus: In vitro inhibition of solubilized HMG-CoA reductase in rat liver.

Experiment [12] concerns Oryctolagus cuniculus. In words: Tested in vivo for hypocholesterolemic activity by measuring its ability to decrease serum total cholesterol, after oral administration of 50 mg/kg body wt. per day in normolipidemic NZW rabbits. Format: functional. Put shortly: as §5
Experiment [13] deals with T3, 3-hydroxy-3-methylglutaryl-coenzyme A reductase. The experiment can be described thus: In vitro inhibition of HMG-CoA reductase in solubilized rat liver.
The target of experiment [14] is T4, 3-hydroxy-3-methylglutaryl-coenzyme A reductase (Rattus norvegicus) (UniProt P51639).
T4 sequence (whole entry): T3 sequence (P51639 whole entry)
Described as §3. Put shortly:
as §4

Experiment [15] has as its system Oryctolagus cuniculus. The experiment can be described thus: Tested in vivo for hypocholesterolemic activity by measuring its ability to decrease serum total cholesterol, after oral administration of 5 mg/kg body wt. per day in normolipidemic NZW rabbits. Format: functional. Put shortly: as §5

`CC(C)c1cc(Sc2ccc(F)cc2)cc(-c2ccc(F)cc2)c1O`: the IC50 in [1] was 1 µM; in experiment [5] it was 3 µM. In addition, in experiment [2], the inhibition worked out at 95%. Also, the Relative potency amounted to 11 in [3] and 3 in experiment [4].
`CC(C)(C)c1cc(C(C(=O)O)c2cc(C(C)(C)C)c(O)c(C(C)(C)C)c2)cc(C(C)(C)C)c1O` [TERBUFICIN] yielded an IC50 in [1] of 0.11 µM. The molecule also gave a Relative potency in experiment [4] of 100.
As for `CC(C)c1cc(-c2ccc(F)cc2)c(OCC2C[C@@H](O)CC(=O)O2)c(C(C)C)c1` (stereo partly drawn), half-maximal inhibition in experiment [6] (IC50) required 0.0018 µM. For the same molecule, the Relative potency in [7] was found to be 250; in [9] it was 103. Further, the Change in experiment [8] is -30%. The Cholesterol in experiment [10] is given as 11.4%.
`CC(C)c1cc(C(C)(C)C)cc(-c2ccc(F)cc2)c1OCC1C[C@@H](O)CC(=O)O1` (stereo partly drawn): the Change in [8] was -15%. The Relative potency in experiment [9] is recorded as 6. For the same molecule, the Cholesterol in [10] stood at 95.7%.
Consider `CC(C)c1cc(-c2ccccc2)nc(-c2ccc(F)cc2)c1/C=C/[C@@H](O)C[C@@H](O)CC(=O)O`, for which, in experiment [11], the IC50 amounted to 0.003 µM.
For `Cc1cc(Cl)cc(CCCOc2ccc(Cl)cc2)c1OCC1C[C@@H](O)CC(=O)O1` (stereo partly drawn), the Change in [12] is -2%. Moreover, the Relative potency in experiment [9] amounted to 87. The molecule further yielded a Cholesterol in [10] of 25.2%.
With `CC(C)c1c(O)c(C(C)C)c(C(C)C)c(OCC(O)C[C@@H](O)CC(=O)[O-])c1-c1ccc(F)cc1.[Na+]` (stereo partly drawn), the IC50 amounted to 0.0056 µM in experiment [6], 0.02 µM in experiment [13] and 1.1 µM in experiment [1]. Moreover, the Relative potency in experiment [7] was 900; in [3], 10; in experiment [4], less than 0.1; in experiment [14] it was 34. Moreover, in experiment [2], the inhibition came out at 27%.
`Cc1cc(C)c(OCC2C[C@@H](O)CC(=O)O2)c(C(c2ccc(F)cc2)c2ccc(F)cc2)c1` (stereo partly drawn): the Change in experiment [12] is -19%. Also, the Relative potency in experiment [9] came to 33. Besides, the Cholesterol in experiment [10] came to 71.6%.
For the molecule `CC(=O)[O-].CC(C)c1c(OC[C@@H](O)C[C@@H](O)CC(=O)[O-])c(C(C)C)c(C(C)C)c(O)c1-c1ccc(F)cc1.[Na+].[Na+]`, the figures for the IC50 in experiment [6] and in [1] were 0.0041 µM and 6 µM, respectively. Also, the results for the Relative potency in experiment [7], in [3] and in experiment [4] were 1200, 2 and less than 0.1, respectively. In [2], this molecule displayed an inhibition of less than 10%. The Change in experiment [15] is -12%.
As to `CC(C)c1c(CCC(O)C[C@@H](O)CC(=O)O)c(-c2ccc(F)cc2)cn1-c1ccccc1` (stereo partly drawn), the IC50 in experiment [11] stood at 0.003 µM.

By IC50 is commonly meant the concentration that inhibits the measured activity by half. Low readings indicate greater potency in that assay, high ones weaker potency in that assay. In general, inhibition refers to the drop in the measured response relative to a control, in per cent. The low end stands for a weak effect, the high end for a strong effect.
